Results taken from ChEMBL document CHEMBL1152748, “Inhibition of iNOS and COX-2 in human whole blood ex vivo and monocyte-macrophage J774 cells by a new group of aminothiopyrimidone derivatives” (Bioorg Med Chem, 2009).

What was measured:
[1] = molecular target: T1, Prostaglandin G/H synthase 2 (Homo sapiens, UniProt P35354); test: Inhibition of COX2 in LPS-stimulated human whole blood assessed as inhibition of PGE2 production by […]; type: tissue-based
T1 sequence (P35354 whole entry): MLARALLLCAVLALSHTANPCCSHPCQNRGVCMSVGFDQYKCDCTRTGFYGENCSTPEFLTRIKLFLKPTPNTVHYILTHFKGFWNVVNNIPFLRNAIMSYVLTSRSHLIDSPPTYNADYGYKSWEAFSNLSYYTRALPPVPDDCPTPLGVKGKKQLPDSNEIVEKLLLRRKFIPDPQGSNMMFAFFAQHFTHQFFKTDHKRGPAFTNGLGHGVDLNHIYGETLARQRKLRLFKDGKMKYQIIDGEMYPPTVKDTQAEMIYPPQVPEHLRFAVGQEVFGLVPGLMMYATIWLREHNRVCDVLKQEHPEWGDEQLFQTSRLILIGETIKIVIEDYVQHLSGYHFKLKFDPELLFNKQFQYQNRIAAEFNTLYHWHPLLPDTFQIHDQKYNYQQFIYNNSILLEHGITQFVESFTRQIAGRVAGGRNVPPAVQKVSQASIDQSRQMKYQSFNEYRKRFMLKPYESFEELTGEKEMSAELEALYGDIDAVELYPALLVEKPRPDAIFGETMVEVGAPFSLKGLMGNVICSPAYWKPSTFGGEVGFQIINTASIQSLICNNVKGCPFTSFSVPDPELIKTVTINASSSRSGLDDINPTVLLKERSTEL
Procedure, shortened: (§1)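 Heparinized (10 IU) whole blood from young healthy volunteers, drawn 48 h after 300 mg oral aspirin to suppress platelet COX-1. 1 ml aliquots; compound added in DMSO (final 10 µM) before LPS 10 µg/ml, 24 h at 37 °C. Plasma stored at -70 °C, PGE2 by competitive peroxidase EIA at 450 nm (range 50–6400 pg/ml). Mean ± SEM, three experiments in triplicate.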

[2] = molecular target: T2, Nitric oxide synthase, inducible (Mus musculus) (UniProt P29477); test: Inhibition of iNOS in LPS-stimulated mouse J774 cells assessed as inhibition of nitric oxide generation at 10 uM; type: cell-based
T2 sequence (whole entry): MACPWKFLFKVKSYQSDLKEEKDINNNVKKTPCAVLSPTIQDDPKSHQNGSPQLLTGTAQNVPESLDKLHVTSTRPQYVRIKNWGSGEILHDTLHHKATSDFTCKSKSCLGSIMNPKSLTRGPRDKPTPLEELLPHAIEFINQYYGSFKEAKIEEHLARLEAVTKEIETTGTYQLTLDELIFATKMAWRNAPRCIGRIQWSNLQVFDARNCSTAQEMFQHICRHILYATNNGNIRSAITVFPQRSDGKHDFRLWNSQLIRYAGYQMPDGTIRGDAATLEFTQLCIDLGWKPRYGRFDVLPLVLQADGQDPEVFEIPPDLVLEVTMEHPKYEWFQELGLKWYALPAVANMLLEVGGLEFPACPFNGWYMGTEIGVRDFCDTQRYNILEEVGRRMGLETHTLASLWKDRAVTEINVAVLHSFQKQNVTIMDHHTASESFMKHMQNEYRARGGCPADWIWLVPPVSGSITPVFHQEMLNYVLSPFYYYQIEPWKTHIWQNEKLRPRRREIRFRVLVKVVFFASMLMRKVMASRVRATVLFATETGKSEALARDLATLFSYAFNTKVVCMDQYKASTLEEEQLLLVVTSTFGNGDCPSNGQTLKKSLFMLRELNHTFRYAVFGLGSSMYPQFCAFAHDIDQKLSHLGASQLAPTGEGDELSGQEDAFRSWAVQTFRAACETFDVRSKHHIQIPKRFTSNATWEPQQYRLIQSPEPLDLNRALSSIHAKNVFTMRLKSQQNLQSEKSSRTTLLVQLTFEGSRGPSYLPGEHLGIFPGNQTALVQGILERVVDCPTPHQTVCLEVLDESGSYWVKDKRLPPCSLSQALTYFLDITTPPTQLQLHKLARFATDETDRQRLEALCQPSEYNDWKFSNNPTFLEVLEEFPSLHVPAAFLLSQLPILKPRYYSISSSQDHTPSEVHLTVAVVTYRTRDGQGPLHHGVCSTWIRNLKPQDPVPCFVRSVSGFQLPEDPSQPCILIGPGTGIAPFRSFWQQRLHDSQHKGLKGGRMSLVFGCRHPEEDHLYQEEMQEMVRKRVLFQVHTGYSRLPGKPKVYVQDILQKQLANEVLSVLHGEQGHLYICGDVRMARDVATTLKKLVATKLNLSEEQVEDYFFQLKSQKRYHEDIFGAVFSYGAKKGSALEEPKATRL
Procedure, shortened: (§2)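 J774 cells plated at 2.5×10^5 cells/ml, adhered 24 h, then given LPS 5 µg/ml for 72 h with compound at 10 µM (DMSO vehicle). Supernatant nitrite measured by Griess reaction, 10 min at room temperature, absorbance at 550 nm against sodium nitrite standard (detection limit 1 µM). NGMMA 500 µM served as control. Mean ± SEM, three experiments in triplicate.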

[3] = molecular target: T3, Prostaglandin G/H synthase 2 (Homo sapiens) (UniProt P35354); conditions: Blood, at 10 µM
T3 sequence (whole entry): T1 sequence (P35354 whole entry)

[4] = molecular target: T3, Prostaglandin G/H synthase 2 (Homo sapiens); test: Activation of COX2 in LPS-stimulated human whole blood assessed as stimulation of PGE2 production at 10 uM […]; type: tissue-based; procedure, shortened: as §1
[5] = molecular target: T4, Prostaglandin G/H synthase 2 (Mus musculus) (UniProt Q05769); test: Activation of COX2 in LPS-stimulated mouse J774 cells assessed as stimulation of PGE2 production by […]; type: cell-based; set-up: concentration or dose not given beside the values
T4 sequence (whole entry): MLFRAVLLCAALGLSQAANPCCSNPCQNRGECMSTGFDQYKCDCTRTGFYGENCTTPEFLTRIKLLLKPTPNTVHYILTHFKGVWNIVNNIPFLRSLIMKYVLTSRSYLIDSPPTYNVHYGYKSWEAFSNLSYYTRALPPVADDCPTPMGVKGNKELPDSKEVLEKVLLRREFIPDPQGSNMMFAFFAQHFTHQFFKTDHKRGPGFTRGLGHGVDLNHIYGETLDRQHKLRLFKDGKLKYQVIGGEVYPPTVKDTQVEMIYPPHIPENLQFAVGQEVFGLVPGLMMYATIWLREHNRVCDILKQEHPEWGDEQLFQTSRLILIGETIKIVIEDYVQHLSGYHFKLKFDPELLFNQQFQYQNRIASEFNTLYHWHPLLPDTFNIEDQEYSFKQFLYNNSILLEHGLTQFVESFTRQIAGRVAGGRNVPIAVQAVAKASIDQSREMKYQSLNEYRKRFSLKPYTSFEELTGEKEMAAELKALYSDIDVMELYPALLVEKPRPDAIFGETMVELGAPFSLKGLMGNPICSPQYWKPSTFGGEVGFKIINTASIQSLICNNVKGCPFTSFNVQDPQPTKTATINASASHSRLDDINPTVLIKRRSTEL
Procedure, shortened: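 Mouse J774 monocyte-macrophages in DMEM/10% FCS, plated at 2.5×10^5 cells/ml and adhered 24 h. Stimulated with LPS 5 µg/ml for 72 h with compound (10 µM, DMSO vehicle). Supernatant PGE2 by competitive peroxidase EIA at 450 nm (50–6400 pg/ml) against vehicle control. Mean ± SEM, three experiments in triplicate.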

[6] = molecular target: T2, Nitric oxide synthase, inducible (Mus musculus); test: Activation of iNOS in LPS-stimulated mouse J774 cells assessed as stimulation of nitric oxide generation at 10 uM; type: cell-based; procedure, shortened: as §2

## Nn1c(SC(C(=O)O)c2ccccc2)nc2ccc(Br)cc2c1=O (stereo unspecified)
[1]
  IC50: 7 µM
[2]
  inhibition: 38%
[3]
  inhibition: 70%

## COc1ccc2c(c1)c(CC(=O)O)c(C)n2C(=O)c1ccc(Cl)cc1
[2]
  inhibition: 90%

## CS(=O)(=O)Nn1c(Sc2ccc([N+](=O)[O-])cc2[N+](=O)[O-])nc2sc(-c3ccccc3)cc2c1=O
[1]
  IC50: 3.4 µM
[2]
  inhibition: 100%
[3]
  inhibition: 100%

## CC(Sc1nc2sc(-c3ccccc3)cc2c(=O)n1N)C(=O)O (stereo unspecified)
[4]
  Activity: 90%
[5]
  Activity: 250%
[6]
  Activity: 52%

## CC(Sc1nc2ccccc2c(=O)n1N)C(=O)O (stereo unspecified)
[1]
  IC50: 5.8 µM
[2]
  inhibition: 50%
[3]
  inhibition: 88%

## Cc1ccc(-c2cc(C(F)(F)F)nn2-c2ccc(S(N)(=O)=O)cc2)cc1
[2]
  inhibition: 96%

## Cc1sc2nc(SC(C(=O)O)c3ccccc3)n(N)c(=O)c2c1C (stereo unspecified)
[4]
  Activity: 205%
[5]
  Activity: 346%
[6]
  Activity: 11%

## Nn1c(SC(C(=O)O)c2ccccc2)nc2ccccc2c1=O (stereo unspecified)
[4]
  Activity: 21%
[5]
  Activity: 30%
[6]
  Activity: 5%

## Nn1c(Sc2ccc([N+](=O)[O-])cc2[N+](=O)[O-])nc2sc(-c3ccccc3)cc2c1=O
[2]
  inhibition: 60%
[3]
  inhibition: 75%

## CC(Sc1nc2c(sc3ccccc32)c(=O)n1N)C(=O)O (stereo unspecified)
[4]
  Activity: 6%
[5]
  Activity: 52%
[6]
  Activity: 10%

## Nn1c(SC2CCCCC2)nc2sc(-c3ccccc3)cc2c1=O
[2]
  inhibition: 70%
[3]
  inhibition: 90%

## Nn1c(SC(C(=O)O)c2ccccc2)nc2ccsc2c1=O (stereo unspecified)
[2]
  inhibition: 55%

## CC(Sc1nc2c([nH]c3ccccc32)c(=O)n1N)C(=O)O (stereo unspecified)
[4]
  Activity: 28%
[5]
  Activity: 180%
[6]
  Activity: 35%
